Assay results taken from ChEMBL document CHEMBL1147131, “Investigation of the lactam side chain length necessary for optimal indenoisoquinoline topoisomerase I inhibition and cytotoxicity in human cancer cell cultures” (J Med Chem, 2007).
Calls of active or inactive are those of the source. No cut-off for these calls is given here.

Experiments:
SF-268 = experiment: Cytotoxicity against human SF268 cells; format: functional
[1] = Cytotoxicity against human HCT116 cells; format: cell-based; conditions: HCT-116 cells
[2] = Cytotoxicity against human UACC62 cells; format: cell-based; conditions: UACC-62 cells
[3] = Cytotoxicity against human OVCAR-3 cells; format: cell-based
[4] = Cytotoxicity against human SN12C cells; format: cell-based
[5] = Cytotoxicity against human DU145 cells; format: cell-based; conditions: DU-145 cells
[6] = Cytotoxicity against human […] cells; format: cell-based
[7] = target: T1, DNA topoisomerase 1 (Homo sapiens) (UniProt P11387); experiment: Inhibition of human recombinant topoisomerase 1-mediated DNA cleavage after 30 mins
T1 sequence (whole entry): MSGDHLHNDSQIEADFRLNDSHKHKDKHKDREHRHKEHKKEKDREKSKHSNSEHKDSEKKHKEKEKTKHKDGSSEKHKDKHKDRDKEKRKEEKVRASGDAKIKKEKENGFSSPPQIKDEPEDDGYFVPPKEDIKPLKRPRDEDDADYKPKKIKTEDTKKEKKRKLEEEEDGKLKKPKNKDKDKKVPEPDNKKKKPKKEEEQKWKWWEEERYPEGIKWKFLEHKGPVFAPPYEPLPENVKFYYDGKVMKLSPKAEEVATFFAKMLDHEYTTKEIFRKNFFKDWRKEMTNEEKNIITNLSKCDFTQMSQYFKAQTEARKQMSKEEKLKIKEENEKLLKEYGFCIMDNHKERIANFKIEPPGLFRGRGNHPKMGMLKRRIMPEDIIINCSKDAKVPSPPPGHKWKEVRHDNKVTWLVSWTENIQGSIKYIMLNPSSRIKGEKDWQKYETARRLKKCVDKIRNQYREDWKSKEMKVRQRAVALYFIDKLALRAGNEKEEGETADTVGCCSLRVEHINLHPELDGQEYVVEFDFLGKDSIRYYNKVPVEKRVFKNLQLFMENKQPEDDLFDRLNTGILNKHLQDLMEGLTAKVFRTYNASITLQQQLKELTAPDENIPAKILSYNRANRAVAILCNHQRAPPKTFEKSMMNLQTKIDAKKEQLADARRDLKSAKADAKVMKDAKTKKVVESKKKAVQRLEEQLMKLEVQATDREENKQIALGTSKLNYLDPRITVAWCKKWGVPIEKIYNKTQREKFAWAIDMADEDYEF
Procedure, shortened: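 Human recombinant Top1 purified from baculovirus. Substrate: 161 bp PvuII/HindIII fragment of pBluescript SK(−), 3′-end labeled at the HindIII site by Klenow fill-in with [α-32P]-dGTP. About 50,000 dpm per reaction, incubated with Top1 plus drug for 30 min at 22 °C. Stopped with SDS (0.5% final). Run on denaturing 16% polyacrylamide/7 M urea gels and phosphorimaged. Cleavage scored semi-quantitatively (+ scale) against the parent indenoisoquinoline.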

[8] = Cytotoxicity against human HOP62 cells; format: cell-based; conditions: HOP-62 cells

Structure (SMILES)	GI50 (SF-268) [µM]	GI50 [1] [µM]	GI50 [2] [µM]	GI50 [3] [µM]	GI50 [4] [µM]	GI50 [5] [µM]	GI50 [6] [µM]	Activity [7]	GI50 [8] [µM]
CC(C)(C)OC(=O)NCCCCCCCn1c2c(c3ccccc3c1=O)C(=O)c1ccccc1-2	20.9	17.4	20	33.9	74.1	31.6	81.3	inactive	
CC(C)(C)OC(=O)NCCCCCCCCCCCCn1c2c(c3ccccc3c1=O)C(=O)c1ccccc1-2	20.4	> 100	27.5	> 100	> 100	91.2	> 100		32.4
NCCCn1c2c(c3ccccc3c1=O)C(=O)c1ccccc1-2	0.25	0.18	0.26	1.38	0.16	0.22	0.78		0.2
CC(C)(C)OC(=O)NCCCCCCCCn1c2c(c3ccccc3c1=O)C(=O)c1ccccc1-2	8.71	25.7	15.5		> 50.1	> 50.1	> 50.1	inactive	10.7
NCCCCCCn1c2c(c3ccccc3c1=O)C(=O)c1ccccc1-2	1.23	0.912	1.62	2	1.32	0.603	2.04		1.29
COc1cc2c3c(n(CCCNCCCNCCN)c(=O)c2cc1OC)-c1cc2c(cc1C3=O)OCO2		23	37	20	20	52	38		
O=C1c2ccccc2-c2c1c1ccccc1c(=O)n2Cc1cccnc1	6.76		8.71	13.8	13.8	13.8	42.7		7.59
CC(C)(C)OC(=O)NCCCCCCCCCCn1c2c(c3ccccc3c1=O)C(=O)c1ccccc1-2	42.7	60.3	43.6	> 100	> 100	97.7	> 100	inactive	28.8
NCCCCCCCCCCn1c2c(c3ccccc3c1=O)C(=O)c1ccccc1-2	1.82	2.75	13.8	10.7	3.31	3.47	11.7	inactive	4.79
CC(C)(C)OC(=O)NCCCCCCCCCCCn1c2c(c3ccccc3c1=O)C(=O)c1ccccc1-2	29.5	35.5	24	70.8	> 100	91.2	> 100		20.9
Nn1c2c(c3ccccc3c1=O)C(=O)c1ccccc1-2	28.2	> 50.1	> 50.1	> 50.1	> 50.1	> 50.1	> 50.1	inactive	24.5
COc1cc2c3c(n(C)c(=O)c2cc1OC)-c1cc2c(cc1C3=O)OCO2							96		
COc1cc2c3c(n(CCCNCCCNCCCN)c(=O)c2cc1OC)-c1cc2c(cc1C3=O)OCO2		43	44	0.88	33	> 100	68		
O=C1c2ccccc2-c2c1c1ccccc1c(=O)n2CCc1cccnc1	27.5		89.1	> 100	> 100	81.3	4.57	inactive	28.8
NCCCCCCCCCCCn1c2c(c3ccccc3c1=O)C(=O)c1ccccc1-2	2.04	1.91	1.7	2.09	2	4.57	11		2.19
COc1cc2c3c(n(CCCNCCNCCN)c(=O)c2cc1OC)-c1cc2c(cc1C3=O)OCO2		0.9	2.6	1.7	2.5	1.2	2.7		2.8
NCCCCn1c2c(c3ccccc3c1=O)C(=O)c1ccccc1-2	0.1	0.1	0.05	0.52	0.04	0.01	0.84		0.08
CC(C)(C)OC(=O)NCCCCCCCCCn1c2c(c3ccccc3c1=O)C(=O)c1ccccc1-2	17.8		17.4	28.8	77.6	> 100	> 100		24.5
O=C1c2ccccc2-c2c1c1ccccc1c(=O)n2Cc1ccccn1	12.3		10.7	13.8	28.2	13.5	3.09	inactive	11.2
NCCCCCCCn1c2c(c3ccccc3c1=O)C(=O)c1ccccc1-2	1.78	1.26	2	1.7	1.66	0.832	2.24	inactive	1.2
COc1cc2c3c(n(CCCNCCNCCCN)c(=O)c2cc1OC)-c1cc2c(cc1C3=O)OCO2		1.3	1.9	8.1	1.7	4.6	3.4		2.9
NCCCCCCCCCn1c2c(c3ccccc3c1=O)C(=O)c1ccccc1-2	9.77	6.46	9.33	9.55	8.51	6.03	9.55	inactive	6.76
NCCCCCCCCn1c2c(c3ccccc3c1=O)C(=O)c1ccccc1-2	2.82	1.66	3.8	3.47	3.47	3.39	5.62		2.14
CC[C@@]1(O)C(=O)OCc2c1cc1n(c2=O)Cc2cc3ccccc3nc2-1 [CAMPTOTHECIN]	0.01						0.04		
O=C1c2ccccc2-c2c1c1ccccc1c(=O)n2CCc1ccccn1	17.4		27.5	> 100	77.6	74.1	5.13	inactive	21.4
NCCCCCn1c2c(c3ccccc3c1=O)C(=O)c1ccccc1-2	0.871	0.2	1.35	0.708	0.398	0.347	1.35	inactive	0.288
NCCCCCCCCCCCCn1c2c(c3ccccc3c1=O)C(=O)c1ccccc1-2	18.2		14.8	17.8	13.5	19.1	19.5		17
NCCn1c2c(c3ccccc3c1=O)C(=O)c1ccccc1-2	0.21	0.27	0.92	0.71	0.49	0.76	0.92		0.62
